Measurements of several laboratories.
Protocols differ between the studies behind these lines.
PIP4K2C: Phosphatidylinositol 5-phosphate 4-kinase type-2 gamma (PIP4K2C, Homo sapiens, UniProt Q8TBX8)
MME: Neprilysin (MME, Homo sapiens, UniProt P08473)

SMILES | target | effect on | action | method | concentration | endpoint | value
C#Cc1n[nH]c2c(-c3cn([C@@H](C)c4ccccc4)c(=O)[nH]c3=O)cc(F)cc12 | Tyrosine-protein kinase JAK2 (JAK2, Homo sapiens, UniProt O60674) | enzyme activity | inhibitor | – | 0.1 µM | inhibition | -3%
COc1ncccc1-c1cnn2ccc(N3CCN(C(=O)OC(C)C)CC3)nc12 | PIP4K2C | binding | – | competition with immobilised ligand | 1 µM | remaining binding | 9.5%
Nc1ncc(-c2nc(N3CCOCC3)nc(N3CCOCC3)n2)c(C(F)F)n1 | Serine/threonine-protein kinase 38 (STK38, Homo sapiens, UniProt Q15208) | binding | – | competition with immobilised ligand | 10 µM | remaining binding | 66%
C#Cc1n[nH]c2c(-c3cn([C@@H](C)c4ccccn4)c(=O)[nH]c3=O)cc(F)cc12 | Proto-oncogene tyrosine-protein kinase receptor Ret (RET, Homo sapiens, UniProt P07949, V804L) | enzyme activity | inhibitor | – | 0.1 µM | inhibition | 4.5%
O=C(Nc1cccnn1)N1CCN([C@@H]2CCOc3cc(C(F)(F)F)ccc32)CC1 | MME | enzyme activity | inhibitor | – | 20 µM | inhibition | 3%
Cc1ncc(C)n2nc(/C=C/c3nc(N4CCCC4)cc(N4CCOCC4)n3)nc12 | MME | enzyme activity | inhibitor | – | 10 µM | inhibition | -13%
Cc1nn(C)cc1-c1nc2c(N3CCN(Cc4ccc(Cl)cc4)CC3)c(Cl)cnc2[nH]1 | PIP4K2C | binding | – | competition with immobilised ligand | 1 µM | remaining binding | 80%
COc1cc(Nc2ncc(F)c(Nc3ccc4c(n3)NC(=O)C(C)(C)O4)n2)cc(OC)c1OC | Dual specificity mitogen-activated protein kinase kinase 4 (MAP2K4, Homo sapiens, UniProt P45985) | binding | – | competition with immobilised ligand | 10 µM | inhibition | 85%
C[C@H](C(=O)N[C@H]1COc2ccccc2[C@@H]1S(C)(=O)=O)c1ccc(F)cc1 | MME | enzyme activity | inhibitor | – | 10 µM | inhibition | -1%
Cc1sc2c(c1C)C(c1ccc(Cl)cc1)=N[C@@H](CC(=O)OC(C)(C)C)c1nnc(C)n1-2 | Stimulator of interferon genes protein (STING1, Homo sapiens, UniProt Q86WV6, H232R) | thermal stability | – | DSF | 200 µM | ΔTm | -1.58 °C
c1ccc(C(NCCNC(c2ccccc2)c2ccccc2)c2ccccc2)cc1 | MME | enzyme activity | inhibitor | – | 10 µM | inhibition | 8%
CCN(CC)CCCC[C@H](NC(=O)[C@H](CC(C)C)NC(=O)[C@H](C)NC(=O)[C@H](Cc1ccccc1)NC(=O)c1ccc(C(C)(C)C)cc1)C(=O)N[C@@H](CO)C(=O)OC | Bromodomain adjacent to zinc finger domain protein 2A, bromodomain (BAZ2A, Homo sapiens, UniProt Q9UIF9) | thermal stability | – | DSF | 25 µM | ΔTm | -0.23 °C
